Where two headings read alike, the source gives them in different places.
Columns and labels:
[1] = from literature, cited from earlier work
[2] = literature; cited from earlier work
[3] = cited from earlier work
[4] = test system: Type A strains; details: tissue culture; cited from earlier work
[5] = test system: H1N1 NWS/33 strain of influenza; details: cited from earlier work
[6] = test system: rat jejunum; assay: Single-pass intestinal; format: in vivo; details: rat jejunal perfusion
[7] = test system: Caco-2 monolayers; assay: Caco-2 cell monolayers permeability; format: in vitro ADME, human; details: A to B
[8] = Chemical stability in pH buffers; format: physicochemical; details: for T1/2 −pH 6.0: pH 6.0 buffer; for T1/2 −pH 6.0 / T1/2 pH 7.4: value given in h; for T1/2 pH 7.4: pH 7.4 buffer
[9] = target: T1, PEPT1 (Homo sapiens, UniProt P46059); assay: [3H]Gly-Sar uptake inhibition in Caco-2 cells; format: cell-based
T1 sequence (P46059 1-708): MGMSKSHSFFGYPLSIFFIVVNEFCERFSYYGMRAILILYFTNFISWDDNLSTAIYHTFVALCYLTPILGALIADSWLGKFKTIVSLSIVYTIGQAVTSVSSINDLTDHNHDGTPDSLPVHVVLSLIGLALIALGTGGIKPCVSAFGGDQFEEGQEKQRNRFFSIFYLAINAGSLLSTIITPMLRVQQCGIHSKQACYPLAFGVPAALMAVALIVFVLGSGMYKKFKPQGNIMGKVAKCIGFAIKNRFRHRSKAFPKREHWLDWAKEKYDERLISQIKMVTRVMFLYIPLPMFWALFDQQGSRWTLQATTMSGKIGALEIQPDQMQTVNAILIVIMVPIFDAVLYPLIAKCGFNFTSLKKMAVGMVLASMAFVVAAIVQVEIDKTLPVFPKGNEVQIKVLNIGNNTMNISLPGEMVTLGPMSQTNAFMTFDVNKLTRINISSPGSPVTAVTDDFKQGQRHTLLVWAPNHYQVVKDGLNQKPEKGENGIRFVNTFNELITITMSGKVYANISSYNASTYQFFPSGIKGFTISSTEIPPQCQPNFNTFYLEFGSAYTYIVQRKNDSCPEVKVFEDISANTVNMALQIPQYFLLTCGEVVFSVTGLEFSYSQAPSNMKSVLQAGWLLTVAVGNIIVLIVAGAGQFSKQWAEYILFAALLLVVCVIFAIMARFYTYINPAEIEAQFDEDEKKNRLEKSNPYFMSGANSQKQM
Outline: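 Caco-2 cells seeded at 5.0 × 10^4/well and grown 10 days. Washed and preincubated 15 min in pH 6.0 MES uptake buffer, then exposed 30 min at 37°C to 10 μM Gly-Sar (~1% [3H]) plus test compound 0.05–5 mM. Cells washed with ice-cold PBS, lysed in MeOH/water 1:1, counted by scintillation; IC50 by nonlinear fit; mean ± SEM, n = 3.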

[10] = mice; for AUC24hr / Cmax / Tmax hrs: GOCarb measured in plasma; for oral bioavailability: 10 mg/kg oral gavage relative to 1 mg/kg IV
[11] = test system: human lysosomal neuraminidase; details: cited from earlier work
[12] = target: T1, PEPT1; assay: Direct uptake in PEPT1 over-expressing HeLa cells; format: cell-based; details: 1 mM
[13] = test system: Type B strains; details: tissue culture; cited from earlier work

CC(C)[C@H](N)C(=O)OCCOCn1cnc2c(=O)[nH]c(N)nc21 [Valacyclovir]
T1/2 −pH 6.0 ([1]; pH 6.0): ND^b 69.7 h^c | T1/2 pH 7.4 ([1]; pH 7.4): ND^b >8 h^c | bioavailability in humans [2]: up to 80%

CCC(CC)O[C@@H]1C=C(C(=O)O)C[C@H](NC(=N)N)[C@H]1NC(C)=O [GOCarb, 4-Guanidine oseltamivir carboxylate]
intestinal permeability ([3]; in rats): < 5% | oral bioavailability ([3]; species not stated in abstract): 4% | fold more potent than OC [4]: approximately 100 fold | IC50 ([5]; H1N1 NWS/33 strain of influenza): 0.9 nM | approximate EC50 ([5]; versus the A/NWS/33 virus, dashed line in Figure 8): ~5 ng/mL | jejunal permeability [6]: very low permeability | jejunal permeability ([6]; listed as parent drug): essentially zero permeability | permeability across Caco-2 monolayers [7]: negligible permeability | hydrolysis in buffers ([8]; all pHs, up to 20 hours): limited hydrolysis | T1/2 −pH 6.0 [8]: >20h | T1/2 pH 7.4 [8]: >20h | competition with [3H]Gly-Sar [9]: little competition | AUC24hr ([10]; 1 mg/kg IV): 487 ± 206 ng·h/mL | AUC24hr ([10]; 10 mg/kg po-fasted): 278 ± 52 ng·h/mL | Cmax ([10]; 10 mg/kg po-fasted): 50.9 ± 35.8 ng/mL | Tmax hrs ([10]; 10 mg/kg po-fasted): 1.3 ± 0.6 h | AUC24hr ([10]; 10 mg/kg po-fed): 291 ± 87 ng·h/mL | Cmax ([10]; 10 mg/kg po-fed): 65.4 ± 26.8 ng/mL | Tmax hrs ([10]; 10 mg/kg po-fed): 3.0 ± 1.2 h | oral bioavailability ([10]; fasted): approximately 5% | oral bioavailability ([10]; fed): approximately 5% | fold more potent in inhibiting human lysosomal neuraminidase as compared to OC [11]: ~ 10 fold | uptake into transfected or non-transfected cells [12]: virtually no uptake | fold more potent than OC [13]: ~13 fold

CCOC(=O)C1=C[C@@H](OC(CC)CC)[C@H](NC(C)=O)[C@@H](NC(=N)N)C1 [GOC ethyl ester]
T1/2 −pH 6.0 [8]: >20h | T1/2 pH 7.4 [8]: >20h
